Assay results published in ChEMBL document CHEMBL3393005, “Design and synthesis of novel 2-pyrazoline-1-ethanone derivatives as selective MAO inhibitors” (Bioorg Med Chem, 2015).
pIC50: −log10 of the molar value.

How the values were obtained:
Homo sapiens = species: Homo sapiens; assay: Selectivity index, ratio of IC50 for human recombinant MAO-B to IC50 for human recombinant MAO-A
Procedure, shortened: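 SI = IC50(MAO-B)/IC50(MAO-A), both from the same Amplex Red/p-tyramine H2O2 fluorimetric assay. Each isoform came from microsomes of baculovirus-infected insect cells: MAO-A at 1.1 µg, MAO-B at 7.5 µg, matched to equal velocity.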

[1] = target: T1, Amine oxidase [flavin-containing] B (Homo sapiens, UniProt P27338); assay: Inhibition of human recombinant MAO-B using p-tyramine as substrate assessed as production of H2O2 incubated for 15 mins prior to substrate addition measured after 20 mins by microplate fluorescence reader analysis
T1 sequence (P27338 whole entry): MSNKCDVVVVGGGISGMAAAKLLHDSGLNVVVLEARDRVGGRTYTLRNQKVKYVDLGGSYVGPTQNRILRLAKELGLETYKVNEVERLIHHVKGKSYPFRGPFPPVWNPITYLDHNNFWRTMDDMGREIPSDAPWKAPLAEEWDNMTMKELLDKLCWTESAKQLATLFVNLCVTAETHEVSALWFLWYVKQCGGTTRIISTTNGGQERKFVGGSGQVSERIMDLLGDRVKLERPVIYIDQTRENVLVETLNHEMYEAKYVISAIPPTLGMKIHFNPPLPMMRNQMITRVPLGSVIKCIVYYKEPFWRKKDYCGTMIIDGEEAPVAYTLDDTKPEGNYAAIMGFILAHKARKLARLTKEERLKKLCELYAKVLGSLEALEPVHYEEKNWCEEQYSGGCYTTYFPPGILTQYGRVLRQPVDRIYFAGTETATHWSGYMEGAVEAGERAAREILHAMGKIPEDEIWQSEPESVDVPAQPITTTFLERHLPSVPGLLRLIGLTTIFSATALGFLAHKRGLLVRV

[2] = target: T2, Amine oxidase [flavin-containing] A (Homo sapiens, UniProt P21397); assay: Inhibition of human recombinant MAO-A using p-tyramine as substrate assessed as production of H2O2 incubated for 15 mins prior to substrate addition measured after 20 mins by microplate fluorescence reader analysis
T2 sequence (P21397 whole entry): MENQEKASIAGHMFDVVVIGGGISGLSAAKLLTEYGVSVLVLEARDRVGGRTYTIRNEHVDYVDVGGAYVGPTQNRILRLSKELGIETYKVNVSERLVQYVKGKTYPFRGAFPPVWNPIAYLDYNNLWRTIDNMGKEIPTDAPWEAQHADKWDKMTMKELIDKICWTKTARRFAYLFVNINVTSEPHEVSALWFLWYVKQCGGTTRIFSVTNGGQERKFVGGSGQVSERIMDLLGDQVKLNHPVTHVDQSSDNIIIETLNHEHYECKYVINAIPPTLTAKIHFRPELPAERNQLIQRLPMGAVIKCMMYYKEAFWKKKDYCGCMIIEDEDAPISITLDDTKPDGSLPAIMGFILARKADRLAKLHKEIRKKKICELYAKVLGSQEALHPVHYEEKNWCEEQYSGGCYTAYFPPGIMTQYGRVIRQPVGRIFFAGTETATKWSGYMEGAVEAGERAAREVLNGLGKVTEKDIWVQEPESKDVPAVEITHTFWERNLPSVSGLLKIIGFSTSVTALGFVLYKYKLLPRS

[3] = target: T2, Amine oxidase [flavin-containing] A; assay: Inhibition of human recombinant MAO-A using p-tyramine as substrate assessed as production of H2O2 incubated for 15 mins prior to substrate addition at 60 uM […] by microplate fluorescence reader analysis; settings: 20 min
[4] = target: T1, Amine oxidase [flavin-containing] B; assay: Inhibition of human recombinant MAO-B using p-tyramine as substrate assessed as production of H2O2 incubated for 15 mins prior to substrate addition at 60 uM measured after 20 mins by microplate fluorescence reader analysis

| Compound | Ratio IC50 (Homo sapiens) | pIC50 [1] | pIC50 [2] | inhibition (INH) [3] | INH [4] |
| --- | --- | --- | --- | --- | --- |
| COc1ccc(C2=NN(C(=O)CN3CCOCC3)C(c3cc(Cl)ccc3O)C2)cc1 (centres undefined) | 3.1 | 4.25 | 4.74 | – | – |
| O=C(CN1CCCCC1)N1N=C(c2ccc(Cl)cc2)CC1c1cc(Cl)ccc1O (centres undefined) | 7.3 | 4.36 | 5.22 | – | – |
| O=C(Cn1ccnc1)N1N=C(c2ccc(F)cc2)CC1c1cc(Cl)ccc1O (centres undefined) | – | – | – | Not Active | Not Active |
| O=C(CBr)N1N=C(c2ccc(F)cc2)CC1c1ccccc1O (centres undefined) | 8.8 | 4.28 | 5.22 | – | – |
| COc1ccc(C2=NN(C(=O)Cn3ccnc3)C(c3cc(Cl)ccc3O)C2)cc1 (centres undefined) | – | – | – | Not Active | Not Active |
| O=C(CN1CCOCC1)N1N=C(c2ccc(F)cc2)CC1c1ccccc1O (centres undefined) | 3.6 | – | 4.77 | – | Not Active |
| O=C(CN1CCCCC1)N1N=C(c2ccc(F)cc2)CC1c1cc(Cl)ccc1O (centres undefined) | 16.1 | – | 5.43 | – | Not Active |
| CC1=NN(C(=O)CN2CCC(O)CC2)C(c2cc(Br)cc(Br)c2O)C1 (centres undefined) | 4.8 | – | 4.91 | – | Not Active |
| Cc1ccc(C2=NN(C(=O)CN3CCOCC3)C(c3cc(Cl)ccc3O)C2)cc1 (centres undefined) | 2.2 | – | 4.57 | – | Not Active |
| CC1=NN(C(=O)CN2CCCCC2)C(c2cc(Br)cc(Br)c2O)C1 (centres undefined) | 6.4 | 4.30 | 5.11 | – | – |
| C#CCN(C)[C@H](C)Cc1ccccc1 [SELEGILINE] | – | – | – | Not Active | – |
| O=C(Cn1ccnc1)N1N=C(c2ccc(F)cc2)CC1c1ccccc1O (centres undefined) | 2.3 | – | 4.58 | – | Not Active |
| COc1ccc(C2=NN(C(=O)Cn3ccnc3)C(c3ccccc3O)C2)cc1 (centres undefined) | – | – | – | Not Active | Not Active |
| O=C(CN1CCOCC1)N1N=C(c2ccccc2)CC1c1ccccc1O (centres undefined) | 2.6 | – | 4.64 | – | Not Active |
| Cc1ccc(C2=NN(C(=O)Cn3ccnc3)C(c3ccccc3O)C2)cc1 (centres undefined) | 0.69 | 4.38 | – | Not Active | – |
| COc1ccc(C2=NN(C(=O)CN3CCCCC3)C(c3cc(Cl)ccc3O)C2)cc1 (centres undefined) | 6.2 | – | 5.02 | – | Not Active |
| O=C(CN1CCOCC1)N1N=C(c2ccc(F)cc2)CC1c1cc(Cl)ccc1O (centres undefined) | 1.2 | 4.52 | 4.61 | – | – |
| Cc1ccc(C2=NN(C(=O)CN3CCCCC3)C(c3cc(Cl)ccc3O)C2)cc1 (centres undefined) | 3.9 | 4.25 | 4.84 | – | – |
| CC1=NN(C(=O)CN2CCC(CO)CC2)C(c2cc(Br)cc(Br)c2O)C1 (centres undefined) | 1.2 | 4.52 | 4.59 | – | – |

| Compound | Ratio IC50 (Homo sapiens) | pIC50 [1] | pIC50 [2] | inhibition (INH) [3] | INH [4] |
| --- | --- | --- | --- | --- | --- |
| O=C(CN1CCCCC1)N1N=C(c2ccccc2)CC1c1ccccc1O (centres undefined) | 5.3 | 4.30 | 5.02 | – | – |
| CC1=NN(C(=O)Cn2ccnc2)C(c2cc(Cl)ccc2O)C1 (centres undefined) | 2 | – | 4.52 | – | Not Active |
| O=C(CN1CCCCC1)N1N=C(c2ccc(F)cc2)CC1c1ccccc1O (centres undefined) | 5.9 | 4.32 | 5.10 | – | – |
| O=C(Cn1ccnc1)N1N=C(c2ccccc2)CC1c1ccccc1O (centres undefined) | 1 | 4.23 | – | Not Active | – |
| Cc1ccc(C2=NN(C(=O)CN3CCCCC3)C(c3ccccc3O)C2)cc1 (centres undefined) | 4 | 4.34 | 4.95 | – | – |
| Cc1ccc(C2=NN(C(=O)CN3CCOCC3)C(c3ccccc3O)C2)cc1 (centres undefined) | 3 | – | 4.70 | – | Not Active |
| Cc1ccc(C2=NN(C(=O)Cn3ccnc3)C(c3cc(Cl)ccc3O)C2)cc1 (centres undefined) | 0.27 | 4.79 | – | Not Active | – |
| CC1=NN(C(=O)CN2CCNCC2)C(c2cc(Br)cc(Br)c2O)C1 (centres undefined) | 30 | – | 5.70 | – | Not Active |
| Cc1ccc(C2=NN(C(=O)CBr)C(c3cc(Cl)ccc3O)C2)cc1 (centres undefined) | 11.5 | – | 5.28 | – | Not Active |
| CC1=NN(C(=O)CN2CCN(CCO)CC2)C(c2cc(Br)cc(Br)c2O)C1 (centres undefined) | 3.4 | 4.37 | 4.91 | – | – |
| COc1ccc(C2=NN(C(=O)CN3CCOCC3)C(c3ccccc3O)C2)cc1 (centres undefined) | 2.5 | – | 4.61 | – | Not Active |
| O=C(CN1CCCCC1)N1N=C(c2ccc(Cl)cc2)CC1c1ccccc1O (centres undefined) | 5.5 | 4.40 | 5.14 | – | – |
| O=C(CN1CCOCC1)N1N=C(c2ccc(Cl)cc2)CC1c1cc(Cl)ccc1O (centres undefined) | 1.8 | 4.26 | 4.51 | – | – |
| CC1=NN(C(=O)CN2CCOCC2)C(c2cc(Cl)ccc2O)C1 (centres undefined) | 3.2 | 4.38 | 4.88 | – | – |
| CC1=NN(C(=O)CN2CCC(=O)CC2)C(c2cc(Br)cc(Br)c2O)C1 (centres undefined) | 7 | 4.23 | 5.08 | – | – |
| CC1=NN(C(=O)CN2CCCCC2)C(c2cc(Cl)ccc2O)C1 (centres undefined) | 5.3 | 4.25 | 4.98 | – | – |
| O=C(CN1CCNCC1)N1N=C(c2ccc(F)cc2)CC1c1cc(Cl)ccc1O (centres undefined) | 24.5 | 4.23 | 5.62 | – | – |
| COc1ccc(C2=NN(C(=O)CN3CCCCC3)C(c3ccccc3O)C2)cc1 (centres undefined) | 4.7 | 4.23 | 4.90 | – | – |
| O=C(CN1CCOCC1)N1N=C(c2ccc(Cl)cc2)CC1c1ccccc1O (centres undefined) | 1.5 | 4.50 | 4.67 | – | – |
